According to ChEMBL document CHEMBL3862007, “Synthesis and antimicrobial activity of small cationic amphipathic aminobenzamide marine natural product mimics and evaluation of relevance against clinical isolates including ESBL-CARBA producing multi-resistant bacteria” (Bioorg Med Chem, 2016):

Assays:
Pseudomonas aeruginosa [1] = assay: Antibacterial activity against Pseudomonas aeruginosa PAO1 DSM 19880 (ATCC 15692) after 48 hrs by microdilution method; type: functional
[2] = Antibacterial activity against methicillin-resistant Staphylococcus epidermidis RP62A CCUG 31568 (ATCC 35984) after 48 hrs by microdilution method; type: functional
Summary of the method: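 Broth microdilution MIC against the reference-strain panel. Compounds were supplied as HCl salts for aqueous solubility in the test medium. Precipitation in the test buffer is flagged at higher concentrations.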

Bacillus subtilis [3] = assay: Antibacterial activity against Bacillus subtilis 168 ATCC 23857 after 48 hrs by microdilution method; type: functional; conditions: subsp. subtilis str. 168 ATCC 23857, 48 h
Staphylococcus aureus [4] = assay: Antibacterial activity against Staphylococcus aureus clinical isolate after 24 hrs by microdilution method; type: functional
[5] = Hemolytic activity in human RBC after 1 hr; type: ADME, cell-based; conditions: Erythrocyte
Klebsiella pneumoniae = assay: Antibacterial activity against Klebsiella pneumoniae clinical isolate after 24 hrs by microdilution method; type: functional
[6] = Selectivity index, ratio of hemolytic EC50 for human RBC to MIC for Staphylococcus aureus ATCC 9144
[7] = test system: Corynebacterium glutamicum; assay: Antibacterial activity against Corynebacterium glutamicum ATCC 13032 after 48 hrs by microdilution method; type: functional; conditions: ATCC 13032, 48 h
Pseudomonas aeruginosa [8] = assay: Antibacterial activity against Pseudomonas aeruginosa clinical isolate after 24 hrs by microdilution method; type: functional
Escherichia coli [9] = assay: Antibacterial activity against Escherichia coli clinical isolate after 24 hrs by microdilution method; type: functional
Staphylococcus aureus [10] = assay: Antibacterial activity against Staphylococcus aureus ATCC 9144 after 48 hrs by microdilution method; type: functional; conditions: ATCC 9144, 48 h
Enterococcus sp. = assay: Antibacterial activity against Enterococcus sp. clinical isolate after 24 hrs by microdilution method; type: functional
Escherichia coli [11] = assay: Antibacterial activity against Escherichia coli ATCC 25922 after 48 hrs by microdilution method; type: functional; conditions: ATCC 25922, 48 h
Bacillus subtilis [12] = assay: Membranolytic activity in Bacillus subtilis 168 ATCC 23857 carrying pCSS962 plasmid measured every second for 30 secs by luciferase reporter assay; type: functional; conditions: subsp. subtilis str. 168 ATCC 23857
Summary of the method: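 B. subtilis 168 carrying pCSS962 (luciferase-expressing) was added as a suspension already containing D-luciferin, with luminescence read in real time up to 120 s. Water served as the untreated control. Chlorhexidine was added to all samples at 30 s as a membranolytic control. Fold induction is the peak sample luminescence over the water-control maximum after chlorhexidine, from two independent experiments.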

[13] = Aqueous solubility of the compound; type: physicochemical; conditions: buffer

| SMILES | MIC (Pseudomonas aeruginosa [1]) | MIC [2] | MIC (Bacillus subtilis [3]) | MIC (Staphylococcus aureus [4]) | EC50 [5] | MIC (Klebsiella pneumoniae) | Selectivity Index [6] | MIC [7] | MIC (Pseudomonas aeruginosa [8]) | MIC (Escherichia coli [9]) | MIC (Staphylococcus aureus [10]) | MIC (Enterococcus sp.) | MIC (Escherichia coli [11]) | Activity (Bacillus subtilis [12]) | solubility [13] |
| --- | --- | --- | --- | --- | --- | --- | --- | --- | --- | --- | --- | --- | --- | --- | --- |
| CC(C)(C)c1cc(NC(=O)c2ccc(C(=O)NCCNC(=N)N)cc2)cc(C(C)(C)C)c1.Cl | 16 µg/mL | 4 µg/mL | 4 µg/mL | 4 µg/mL | 44 µg/mL | 16 µg/mL | 11 | 2 µg/mL | 8 µg/mL | 8 µg/mL | 4 µg/mL | 8 µg/mL | 8 µg/mL |  |  |
| CC(C)(C)c1cc(C(=O)Nc2cc3ccccc3cc2C(=O)NCCNC(=N)N)cc(C(C)(C)C)c1.Cl | 64 µg/mL | 2 µg/mL | 1 µg/mL | 4 µg/mL | > 16 µg/mL | 32 µg/mL | > 8 | 1 µg/mL | > 64 µg/mL | 16 µg/mL | 2 µg/mL | 8 µg/mL | 16 µg/mL |  |  |
| CC(C)(C)c1cc(C(=O)Nc2ccc(C(=O)NCCN)cc2)cc(C(C)(C)C)c1.Cl | 16 µg/mL | 8 µg/mL | 4 µg/mL | 8 µg/mL | 28 µg/mL | 16 µg/mL | 3.5 | 4 µg/mL | 16 µg/mL | 8 µg/mL | 8 µg/mL | 16 µg/mL | 8 µg/mL |  |  |
| CC(C)(C)c1cc(C(=O)Nc2ccccc2C(=O)NCCCN)cc(C(C)(C)C)c1.Cl | 32 µg/mL | 8 µg/mL | 4 µg/mL |  | 23 µg/mL |  | 2.9 | 4 µg/mL |  |  | 8 µg/mL |  | 16 µg/mL | Dose-dependent effect |  |
| CC(C)(C)c1cc(C(=O)Nc2ccccc2C(=O)NCCN)cc(C(C)(C)C)c1.Cl | 64 µg/mL | 8 µg/mL | 4 µg/mL | 8 µg/mL | 29 µg/mL | 32 µg/mL | 3.6 | 4 µg/mL | > 64 µg/mL | 16 µg/mL | 8 µg/mL | 8 µg/mL | 16 µg/mL |  |  |
| CC(C)(C)c1cc(C(=O)Nc2cc3ccccc3cc2C(=O)NCCN)cc(C(C)(C)C)c1.Cl | > 128 µg/mL | 8 µg/mL | 4 µg/mL | 2 µg/mL | 23 µg/mL | 64 µg/mL | 11.5 | 2 µg/mL | > 64 µg/mL | 8 µg/mL | 2 µg/mL | 2 µg/mL | 8 µg/mL |  |  |
| CC(C)(C)c1cc(C(=O)NCc2ccc(C(=O)NCCNC(=N)N)cc2)cc(C(C)(C)C)c1.Cl | 16 µg/mL | 8 µg/mL | 8 µg/mL |  | 52 µg/mL |  | 6.5 | 2 µg/mL |  |  | 8 µg/mL |  | 16 µg/mL |  | Insoluble |
| CC(C)(C)c1cc(C(=O)Nc2cccc(C(=O)NCCCNC(=N)N)c2)cc(C(C)(C)C)c1.Cl | 16 µg/mL | 8 µg/mL | 4 µg/mL |  | 59 µg/mL |  | 14.8 | 4 µg/mL |  |  | 4 µg/mL |  | 8 µg/mL | Dose-dependent effect |  |
| CC(C)(C)c1cc(C(=O)Nc2ccc(C(=O)NCCNC(=N)N)cc2)cc(C(C)(C)C)c1.Cl | 16 µg/mL | 4 µg/mL | 4 µg/mL | 4 µg/mL | 38 µg/mL | 16 µg/mL | 9.5 | 2 µg/mL | > 64 µg/mL | 8 µg/mL | 4 µg/mL | 8 µg/mL | 8 µg/mL | Dose-dependent effect |  |
